Measured values reported in ChEMBL document CHEMBL1123923, “Steroidal silicon side-chain analogues as potential antifertility agents” (1987).

Experiments:
[1] = molecular target: T1, Estrogen receptor (Rattus norvegicus) (UniProt P06211+Q62986); test: Oral estrogenic activity in 21 day old immature ovariectomized rats at 1000 ug; format: functional
Method in brief: (§1)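 Rats dosed orally with compound suspended in 0.5% (carboxymethyl)cellulose, 10 animals per dose, daily for 4 days starting on the day of ovariectomy. Autopsy on the day after the last dose. Read-outs were the increase in uterine weight and cornification of vaginal smears, taken from animals with open vaginas, compared against a standard estrogen.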

Rattus norvegicus [2] = species on record: Rattus norvegicus; test: Antifertility activity measured as minimum protective dose for prevention of pregnancy in rats; format: functional; set-up: unit not given here
Method in brief: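 Oral dosing in adult cycling female rats selected in the proestrous phase, 10 animals per dose, with treatment starting on the day of proestrus.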

[3] = molecular target: T1, Estrogen receptor (Rattus norvegicus); test: Oral estrogenic activity in 21 day old immature ovariectomized rats at 500 ug; format: functional; method in brief: as §1
[4] = molecular target: T1, Estrogen receptor (Rattus norvegicus); test: Oral estrogenic activity in 21 day old immature ovariectomized rats at 200 ug; format: functional; method in brief: as §1
Rattus norvegicus [5] = species on record: Rattus norvegicus; test: Separation of antifertility from estrogenic activity in rats was measured; format: functional
[6] = molecular target: T1, Estrogen receptor (Rattus norvegicus)

**Q.** For `CCCC[Si](C=C[C@]1(O)CC[C@H]2[C@@H]3CCc4cc(O)ccc4[C@H]3CC[C@@]21C)(CCCC)CCCC`, which Estrogenic potency [1] is on record?
**A.** The Estrogenic potency was 0.

**Q.** What about the Antifertility potency (Rattus norvegicus [2]) of the same compound?
**A.** The Antifertility potency was 0.

**Q.** For `C=C([C@]1(O)CC[C@H]2[C@@H]3CCc4cc(O)ccc4[C@H]3CC[C@@]21C)[Si](CCCC)(CCCC)CCCC`, which Estrogenic potency [3] is on record?
**A.** Its Estrogenic potency is 0.

**Q.** What about the Antifertility potency (Rattus norvegicus [2]) of the same compound?
**A.** The Antifertility potency was 0.

**Q.** Which Antifertility potency (Rattus norvegicus [2]) does the source give for `C=C([C@]1(O)CC[C@H]2[C@@H]3CCc4cc(O)ccc4[C@H]3CC[C@@]21C)[Si](c1ccccc1)(c1ccccc1)c1ccccc1` here?
**A.** The Antifertility potency was 0.

**Q.** And the Estrogenic potency [4]?
**A.** The Estrogenic potency was 0.

**Q.** What does the source list for `C[C@]12CC[C@@H]3c4ccc(O)cc4CC[C@H]3[C@@H]1CC[C@@]2(O)/C=C/[Si](c1ccccc1)(c1ccccc1)c1ccccc1`?
**A.** Antifertility potency (Rattus norvegicus [2]): 0; Estrogenic potency [4]: 0

**Q.** With `CCC(C)[Si](C)(C)C#C[C@]1(O)CC[C@H]2[C@@H]3CCc4cc(O)ccc4[C@H]3CC[C@@]21C` (stereo partly drawn) as the compound, how does the Separation (Rattus norvegicus [5]) read?
**A.** The Separation was 15.

**Q.** What about the Antifertility potency (Rattus norvegicus [2]) of the same compound?
**A.** The Antifertility potency was 300.

**Q.** What about the Estrogenic potency [6] of the same compound?
**A.** Its Estrogenic potency is 20.

**Q.** What does the source list for `C[C@]12CC[C@@H]3c4ccc(O)cc4CC[C@H]3[C@@H]1CC[C@@]2(O)C#C[Si](C)(C)c1ccccc1`?
**A.** Separation (Rattus norvegicus [5]): 4.7; Antifertility potency (Rattus norvegicus [2]): 33; Estrogenic potency [6]: 7

**Q.** Which Separation (Rattus norvegicus [5]) does the source give for `C#C[Si](C#C[C@]1(O)CC[C@H]2[C@@H]3CCc4cc(O)ccc4[C@H]3CC[C@@]21C)(CC)CC` here?
**A.** Its Separation is 16.

**Q.** What about the Antifertility potency (Rattus norvegicus [2]) of the same compound?
**A.** Its Antifertility potency is 600.

**Q.** What about the Estrogenic potency [6] of the same compound?
**A.** The Estrogenic potency was 37.

**Q.** What does the source list for `CCC(C#C[C@]1(O)CC[C@H]2[C@@H]3CCc4cc(O)ccc4[C@H]3CC[C@@]21C)(CC)CC`?
**A.** Estrogenic potency [1]: 0; Antifertility potency (Rattus norvegicus [2]): 0

**Q.** Which results are given for `C[C@]12CC[C@@H]3c4ccc(O)cc4CC[C@H]3[C@@H]1CC[C@@]2(O)C#C[Si](C)(CCl)CCl`?
**A.** Separation (Rattus norvegicus [5]): 4; Antifertility potency (Rattus norvegicus [2]): 150; Estrogenic potency [6]: 39

**Q.** Which Separation (Rattus norvegicus [5]) does the source give for `CCC[Si](C)(C)C#C[C@]1(O)CC[C@H]2[C@@H]3CCc4cc(O)ccc4[C@H]3CC[C@@]21C` here?
**A.** The Separation was 14.

**Q.** And the Antifertility potency (Rattus norvegicus [2])?
**A.** Its Antifertility potency is 300.

**Q.** What about the Estrogenic potency [6] of the same compound?
**A.** The Estrogenic potency was 22.

**Q.** Which results are given for `C=C([C@]1(O)CC[C@H]2[C@@H]3CCc4cc(O)ccc4[C@H]3CC[C@@]21C)[Si](CCC)(CCC)CCC`?
**A.** Separation (Rattus norvegicus [5]): 4; Antifertility potency (Rattus norvegicus [2]): 2; Estrogenic potency [6]: 0.5
